The results in this text go back to ChEMBL document CHEMBL3286371, “wALADin benzimidazoles differentially modulate the function of porphobilinogen synthase orthologs” (J Med Chem, 2014).

The source made the active and inactive calls. The rule behind the calls is not given here.

The target in experiment [1] is T1, Delta-aminolevulinic acid dehydratase (Pseudomonas aeruginosa (strain ATCC 15692 / PAO1 / 1C / PRS 101 / LMG12228), UniProt Q59643). Description: Inhibition of Pseudomonas aeruginosa PAO1 recombinant PBGS using 5-ALA as substrate. The gist of the method: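 Turnover kept at or below 30%. Porphobilinogen measured with Ehrlich's reagent. IC50 by variable-slope fit of activity normalized to DMSO control.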

For experiment [2], the target named is T2, Delta-aminolevulinic acid dehydratase, chloroplastic (Pisum sativum, UniProt P30124).
T2 sequence (P30124 whole entry): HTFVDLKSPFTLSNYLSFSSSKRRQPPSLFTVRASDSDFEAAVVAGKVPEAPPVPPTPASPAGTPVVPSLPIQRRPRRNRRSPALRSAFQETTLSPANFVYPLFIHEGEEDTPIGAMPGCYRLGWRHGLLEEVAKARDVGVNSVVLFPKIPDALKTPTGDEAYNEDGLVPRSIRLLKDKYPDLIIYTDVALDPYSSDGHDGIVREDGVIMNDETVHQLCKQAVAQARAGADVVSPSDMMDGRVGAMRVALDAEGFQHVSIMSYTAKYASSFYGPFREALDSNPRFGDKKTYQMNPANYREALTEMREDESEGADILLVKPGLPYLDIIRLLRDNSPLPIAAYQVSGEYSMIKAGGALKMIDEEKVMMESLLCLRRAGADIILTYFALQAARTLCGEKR
The experiment can be described thus: Inhibition of Pisum sativum PBGS using 5-ALA as substrate. Also on record: species or system Lathyrus oleraceus. The gist of the method:
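Pea (P. sativum) PBGS at 300 nM subunit in 100 mM BTP-HCl pH 8.5 with 1 mM MgCl2, 5 mM DTT and 0.2 mM 5-ALA, 15 min at 36 °C. Porphobilinogen detected with Ehrlich's reagent. Activity normalized to 6.7% DMSO control as 100%. IC50 from variable-slope normalized-response fit.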

Experiment [3] can be described thus: Ratio of IC50 for Pisum sativum PBGS to IC50 for C-terminal His-tagged Wolbachia PBGS.
Experiment [4] deals with T3, Delta-aminolevulinic acid dehydratase (Escherichia coli (strain K12)) (UniProt P0ACB2).
T3 sequence (whole entry): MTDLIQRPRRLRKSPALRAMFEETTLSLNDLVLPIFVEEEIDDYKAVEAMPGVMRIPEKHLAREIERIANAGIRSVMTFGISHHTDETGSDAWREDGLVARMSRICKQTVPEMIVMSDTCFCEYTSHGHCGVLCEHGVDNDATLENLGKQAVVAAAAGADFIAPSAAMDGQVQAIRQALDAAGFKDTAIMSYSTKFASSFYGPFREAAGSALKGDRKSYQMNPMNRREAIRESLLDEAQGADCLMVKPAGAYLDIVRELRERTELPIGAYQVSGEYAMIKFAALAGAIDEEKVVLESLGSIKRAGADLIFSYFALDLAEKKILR
Description: Stimulation of Escherichia coli recombinant PBGS using 5-ALA as substrate at […].

For experiment [5], the target named is T3, Delta-aminolevulinic acid dehydratase (Escherichia coli (strain K12)). The experiment can be described thus: Inhibition of Escherichia coli recombinant PBGS using 5-ALA as substrate at […].
The target of experiment [6] is Delta-aminolevulinic acid dehydratase (Yersinia enterocolitica W22703) (UniProt F4MUJ9). The experiment can be described thus: Stimulation of Yersinia enterocolitica recombinant PBGS expressed in Escherichia coli using 5-ALA as substrate at […].
For experiment [7] the target is unchanged. The experiment can be described thus: Inhibition of Yersinia enterocolitica recombinant PBGS expressed in Escherichia coli using 5-ALA as substrate at […].
Experiment [8] concerns the target Delta-aminolevulinic acid dehydratase (Pseudomonas aeruginosa (strain ATCC 15692 / PAO1 / 1C / PRS 101 / LMG12228)) (UniProt Q59643). The experiment can be described thus: Stimulation of Pseudomonas aeruginosa PAO1 recombinant PBGS using 5-ALA as substrate at […].
Experiment [9] shares this target. Description: Inhibition of Pseudomonas aeruginosa PAO1 recombinant PBGS using 5-ALA as substrate at […].
For experiment [10], the system named is Toxoplasma gondii. The experiment can be described thus: Stimulation of Toxoplasma gondii recombinant PBGS using 5-ALA as substrate at […].
In experiment [11] the test system is Toxoplasma gondii. Description: Inhibition of Toxoplasma gondii recombinant PBGS using 5-ALA as substrate at […].
Experiment [12] addresses T4, Delta-aminolevulinic acid dehydratase (Drosophila melanogaster, UniProt Q9VTV9).
T4 sequence (Q9VTV9 whole entry): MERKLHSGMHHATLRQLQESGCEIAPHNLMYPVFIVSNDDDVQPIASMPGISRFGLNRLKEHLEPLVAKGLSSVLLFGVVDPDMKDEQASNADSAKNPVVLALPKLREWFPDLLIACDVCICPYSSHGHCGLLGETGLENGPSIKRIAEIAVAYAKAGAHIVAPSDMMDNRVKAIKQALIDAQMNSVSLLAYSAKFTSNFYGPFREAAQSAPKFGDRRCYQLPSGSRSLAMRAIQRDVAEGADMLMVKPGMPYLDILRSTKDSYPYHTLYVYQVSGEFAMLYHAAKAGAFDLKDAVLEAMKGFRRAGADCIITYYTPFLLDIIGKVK
The experiment can be described thus: Inhibition of Drosophila melanogaster recombinant PBGS using 5-ALA as substrate.

The target in experiment [13] is T5, Delta-aminolevulinic acid dehydratase (Wolbachia sp. subsp. Brugia malayi (strain TRS), UniProt Q5GSR3).
T5 sequence (Q5GSR3 whole entry): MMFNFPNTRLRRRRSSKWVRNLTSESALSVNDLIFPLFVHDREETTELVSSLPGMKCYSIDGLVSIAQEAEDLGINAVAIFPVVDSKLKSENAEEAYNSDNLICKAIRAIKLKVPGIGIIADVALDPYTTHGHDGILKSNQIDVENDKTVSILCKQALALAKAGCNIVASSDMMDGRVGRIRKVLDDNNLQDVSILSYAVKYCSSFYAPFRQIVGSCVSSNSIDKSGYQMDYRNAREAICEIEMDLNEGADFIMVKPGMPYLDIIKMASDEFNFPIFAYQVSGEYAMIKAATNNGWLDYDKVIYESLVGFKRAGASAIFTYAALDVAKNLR
The experiment can be described thus: Inhibition of C-terminal His-tagged Wolbachia PBGS using 5-ALA as substrate.

The target of experiment [14] is T6, Delta-aminolevulinic acid dehydratase (Escherichia coli (strain K12), UniProt P0ACB2).
T6 sequence (P0ACB2 whole entry): T3 sequence (whole entry)
Description: Stimulation of Escherichia coli recombinant PBGS using 5-ALA as substrate. The method in brief:
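E. coli PBGS at 200 nM subunit in 100 mM BTP-HCl pH 8.1 with 1 mM MgCl2, 10 μM ZnCl2, 5 mM DTT and 0.2 mM 5-ALA, 10 min at 36 °C. Porphobilinogen detected with Ehrlich's reagent. Activity normalized to control with 6.7% DMSO set at 100%. EC50 by log(agonist) vs response variable-slope fit.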

The target in experiment [15] is Delta-aminolevulinic acid dehydratase (Yersinia enterocolitica W22703) (UniProt F4MUJ9). The experiment can be described thus: Stimulation of Yersinia enterocolitica recombinant PBGS expressed in Escherichia coli using 5-ALA as substrate relative to control. The method in brief:
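Y. enterocolitica PBGS, expressed in E. coli from pET3, at 150 nM subunit in 100 mM BTP-HCl pH 8.0 with 1 mM MgCl2, 5 mM DTT, 100 mM KCl and 0.2 mM 5-ALA, 10 min at 36 °C. Porphobilinogen read with Ehrlich's reagent. Activity normalized to 6.7% DMSO control as 100%. EC50 from variable-slope agonist fit.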

Experiment [16] has as its target T1, Delta-aminolevulinic acid dehydratase. Description: Stimulation of Pseudomonas aeruginosa PAO1 recombinant PBGS using 5-ALA as substrate. The method in brief:
(§1)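 His-tagged PaPBGS at 150 nM subunit in 100 mM Tris-HCl pH 8.0 with 1 mM MgCl2, 100 mM KCl and 0.2 mM 5-ALA, 10 min at 36 °C, with turnover at most 30%. Porphobilinogen read with Ehrlich's reagent. Activity normalized to 6.7% DMSO control as 100%. EC50 from variable-slope agonist fit.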

Experiment [17] deals with Delta-aminolevulinic acid dehydratase (Pseudomonas aeruginosa (strain ATCC 15692 / PAO1 / 1C / PRS 101 / LMG12228)) (UniProt Q59643). Description: Stimulation of Pseudomonas aeruginosa PAO1 recombinant PBGS using 5-ALA as substrate relative to control. The gist of the method:
as §1

Experiment [18] is described as follows: Stimulation of Toxoplasma gondii recombinant PBGS using 5-ALA as substrate. The method in brief: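 T. gondii PBGS, expressed from pET-21b in BL21 E. coli and purified, at 250 nM subunit in 100 mM Tris-HCl pH 8.0 with 1 mM MgCl2, 5 mM DTT and 0.2 mM 5-ALA, 20 min at 36 °C. Porphobilinogen detected with Ehrlich's reagent. Activity normalized to 6.7% DMSO control. EC50 by variable-slope agonist fit.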

For experiment [19], the system named is Toxoplasma gondii. The experiment can be described thus: Stimulation of Toxoplasma gondii recombinant PBGS using 5-ALA as substrate relative to control. The method in brief:
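Recombinant T. gondii PBGS (hemB in pET-21b, expressed in BL21 E. coli) at 250 nM subunit in 100 mM Tris-HCl pH 8.0, 1 mM MgCl2, 5 mM DTT, with 200 μM 5-ALA, 20 min at 36 °C. Porphobilinogen was read with Ehrlich's reagent, and turnover was kept at or below 30%.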

The target in experiment [20] is T7, Delta-aminolevulinic acid dehydratase (Homo sapiens, UniProt P13716).
T7 sequence (P13716 whole entry): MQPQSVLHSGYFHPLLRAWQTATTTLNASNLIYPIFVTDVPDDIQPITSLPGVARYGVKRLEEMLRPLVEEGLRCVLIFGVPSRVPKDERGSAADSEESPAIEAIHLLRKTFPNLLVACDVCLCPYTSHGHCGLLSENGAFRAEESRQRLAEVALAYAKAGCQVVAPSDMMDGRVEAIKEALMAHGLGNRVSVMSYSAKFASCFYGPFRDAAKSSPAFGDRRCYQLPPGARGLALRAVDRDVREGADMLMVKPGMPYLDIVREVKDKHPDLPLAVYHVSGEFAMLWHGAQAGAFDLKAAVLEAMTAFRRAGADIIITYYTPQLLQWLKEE
Description: Inhibition of human PBGS using 5-ALA as substrate.

Experiment [21] concerns the target T3, Delta-aminolevulinic acid dehydratase (Escherichia coli (strain K12)). The experiment can be described thus: Stimulation of Escherichia coli recombinant PBGS using 5-ALA as substrate relative to control. The gist of the method:
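E. coli PBGS at 200 nM subunit in 100 mM BTP-HCl pH 8.1 with 1 mM MgCl2, 10 μM ZnCl2, 5 mM DTT and 0.2 mM 5-ALA, 10 min at 36 °C. Porphobilinogen detected with Ehrlich's reagent. EC50 by log(agonist) vs response variable-slope fit.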

Experiment [22] concerns the target Delta-aminolevulinic acid dehydratase (Yersinia enterocolitica W22703, UniProt F4MUJ9). The experiment can be described thus: Stimulation of Yersinia enterocolitica recombinant PBGS expressed in Escherichia coli using 5-ALA as substrate.

Chain of Delta-aminolevulinic acid dehydratase (Pseudomonas aeruginosa (strain ATCC 15692 / PAO1 / 1C / PRS 101 / LMG12228)) (Q59643 whole entry): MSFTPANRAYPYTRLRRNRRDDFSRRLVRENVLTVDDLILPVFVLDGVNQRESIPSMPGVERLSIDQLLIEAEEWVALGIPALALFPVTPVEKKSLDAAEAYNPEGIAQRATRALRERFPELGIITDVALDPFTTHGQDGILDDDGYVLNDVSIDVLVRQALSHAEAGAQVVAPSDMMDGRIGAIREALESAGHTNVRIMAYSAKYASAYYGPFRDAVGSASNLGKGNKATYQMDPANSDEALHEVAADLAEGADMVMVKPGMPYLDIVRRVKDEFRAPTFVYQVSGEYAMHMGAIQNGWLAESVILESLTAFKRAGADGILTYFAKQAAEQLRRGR
T1 sequence (Q59643 whole entry): as above
Chain of Delta-aminolevulinic acid dehydratase (Yersinia enterocolitica W22703) (F4MUJ9 as listed by the source): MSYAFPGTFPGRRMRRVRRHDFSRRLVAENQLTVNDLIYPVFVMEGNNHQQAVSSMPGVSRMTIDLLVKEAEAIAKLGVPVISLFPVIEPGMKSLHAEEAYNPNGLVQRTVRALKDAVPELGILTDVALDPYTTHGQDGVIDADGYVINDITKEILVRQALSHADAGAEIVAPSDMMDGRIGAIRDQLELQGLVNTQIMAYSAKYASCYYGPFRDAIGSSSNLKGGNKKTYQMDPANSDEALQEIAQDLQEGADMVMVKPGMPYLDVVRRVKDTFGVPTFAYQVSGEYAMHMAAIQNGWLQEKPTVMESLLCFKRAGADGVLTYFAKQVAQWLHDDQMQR
Chain of Delta-aminolevulinic acid dehydratase (Yersinia enterocolitica W22703, UniProt F4MUJ9) (F4MUJ9 whole entry, one chain of several): as the sequence (F4MUJ9 as listed by the source) above

As for `O=C(O)c1c2c(nc3ccccc13)CCN(C(=O)c1cccc(C(F)(F)F)c1)C2`, the IC50 in [1] is 475 µM; in experiment [2], 88.2 µM; in experiment [12], greater than 1000 µM. Moreover, the Ratio IC50 in experiment [3] was found to be 10. For the same compound, the Smax in experiment [4], in experiment [6], in experiment [8] and in experiment [10] was 100% in each case. The inhibition result in experiment [5], in experiment [7], in experiment [9] and in experiment [11] was “inactive” throughout.
As to `O=C(O)c1ccc2c(c1)nc(CCNC(=O)c1cccs1)n2Cc1ccc(C(F)(F)F)cc1`, the half-inhibitory concentration (IC50) in experiment [2] is 44.3 µM; in experiment [13], 38.6 µM; in experiment [12] it was 1010 µM; in experiment [20], 637 µM. The concentration giving a half-maximal response (EC50) was 39 µM in [14], 68 µM in experiment [16] and 37 µM in [18]. In addition, the Smax was determined as 142% in experiment [15], 140% in [17] and 118% in [19].
On to `O=C(O)c1ccc2c(c1)ncn2Cc1cccc(C(F)(F)F)c1`, for which the IC50 in [1] worked out at 94 µM; in experiment [2] it was 18.5 µM; in [13], 13 µM; in [12], 340 µM; in experiment [20] it was 197 µM. For the same compound, the Smax in experiment [4], in experiment [6], in experiment [8] and in experiment [10] was 100% in each case. Besides, the inhibition entry in experiment [5], in [7], in experiment [9] and in experiment [11] was “inactive” each time.
Regarding `O=C(NCCc1nc2c(C(=O)O)cccc2n1Cc1cccc(C(F)(F)F)c1)c1cccs1`, the IC50 is greater than 500 µM in [2], 500 µM in [13], greater than 1000 µM in experiment [12] and 500 µM in [20]. Also, the concentration giving a half-maximal response (EC50) in experiment [14] is 19 µM; in experiment [22] it was 23 µM; in experiment [16] it was 15 µM; in [18], 21 µM. Moreover, the Smax in experiment [21] came to 116%; in experiment [15], 123%; in experiment [17] it was 136%; in experiment [19], 130%. In addition, the inhibition result in experiment [9] was “inactive”.

Broadly, the IC50 is the concentration at which inhibition is half-maximal. One may read the EC50 as the concentration at which the effect is half-maximal.
